Here are results for eight compounds from ChEMBL document CHEMBL1240442, “Design and synthesis of novel tricyclic benzoxazines as potent 5-HT(1A/B/D) receptor antagonists leading to the discovery of 6-{2-[4-(2-methyl-5-quinolinyl)-1-piperazinyl]ethyl}-4H-imidazo[5,1-c][1,4]benzoxazine-3-carboxamide (GSK588045)” (J Med Chem, 2010).

As usually defined, the half-life is the time needed for the level to fall by half in the phase considered. Low readings indicate rapid decline, high ones slow decline.

Each structure is given as a SMILES string.

Common to all, as to format: ADME, organism-based
A short description of series [1]: Oral bioavailability in Sprague-Dawley rat at 1 mg/kg. Particulars: in vivo. Summed up: (§1)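 Male Sprague-Dawley rats given 0.5 mg free base/kg iv bolus and 1 mg/kg po. Blood compound levels measured by protein precipitation and HPLC-MS/MS.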
Series [2] is described as follows: Half life in Sprague-Dawley rat at 0.5 mg/kg, iv and 1 mg/kg, po. To be noted: in vivo. The method, boiled down:
as §1

The nature of series [3]: Volume of distribution at steady state in Sprague-Dawley rat at 0.5 mg/kg, iv and 1 mg/kg, po. Particulars: in vivo, read-out: Vdss. Summed up: as §1
The nature of series [4]: Clearance in Sprague-Dawley rat blood at 0.5 mg/kg, iv and 1 mg/kg, po. To be noted: whole blood. Summed up:
as §1

Series [5] in a line: Ratio of drug level in brain to blood in Sprague-Dawley rat at 0.5 mg/kg, iv and 1 mg/kg, po after 1 hr. Particulars: brain/whole blood, read-out: BBR.

Turning to `Cc1ccc2c(N3CCN(CCc4cccc5c4OCc4nnc(C)n4-5)CC3)cccc2n1`, in series [1], the bioavailability was 51%. Also, in series [2], the half-life was 1.8 h. The Vd in series [3] was determined as 1.6 L/kg. Besides, the clearance in series [4] is 12 mL/min/kg. For the same compound, in series [5], the Kp at 1 h was 0.5.
Turning to `CNC(=O)c1ncn2c1COc1c(CCN3CCN(c4cccc5nc(C)ccc45)CC3)cccc1-2`, the bioavailability in series [1] came out at 104%. Besides, in series [2], the half-life is 6.3 h. Moreover, the Vd in series [3] came out at 3.8 L/kg. The clearance in series [4] turned out to be 8 mL/min/kg. Further, the Kp at 1 h in series [5] was 2.4.
On the same counts, the results for `Cc1ccc2c(N3CCN(CCc4cccc5c4OCc4c(C(=O)N6CCOCC6)ncn4-5)CC3)cccc2n1` are 65%, 7.6 h, 5.5 L/kg, 12 mL/min/kg and 1.7.
As to `Cc1ccc2c(N3CCN(CCc4cccc5c4OCc4c(C(=O)N6CCCC6)ncn4-5)CC3)cccc2n1`, in series [1], the bioavailability turned out to be 43%. In series [2], this compound had a half-life of 3.1 h. For the same compound, the Vd in series [3] is 5 L/kg. The compound also had a clearance in series [4] of 20 mL/min/kg. Also, in series [5], the Kp at 1 h stood at 3.2.
Turning to `Cc1ccc2c(N3CCN(CCc4cccc5c4OCc4c(C#N)ncn4-5)CC3)cccc2n1`, in series [1], the bioavailability stood at 48%. The half-life in series [2] is 5.1 h. In series [3], the Vd amounted to 3.9 L/kg. In series [4], the clearance was 10 mL/min/kg. The Kp at 1 h in series [5] is 1.6.
As to `CC(=O)c1ncn2c1COc1c(CCN3CCN(c4cccc5nc(C)ccc45)CC3)cccc1-2`, the bioavailability in series [1] was 43%. In series [2], this compound gave a half-life of 8.7 h. The Vd in series [3] was determined as 7.1 L/kg. The clearance in series [4] was 10 mL/min/kg. Moreover, the Kp at 1 h in series [5] was determined as 2.7.
In the same order, the values of `Cc1ccc2c(N3CCN(CCc4cccc5c4OCc4c(C(=O)N(C)C)ncn4-5)CC3)cccc2n1` are 50%, 2.1 h, 3.5 L/kg, 29 mL/min/kg and 1.8.
In the same order, the values of `Cc1ccc2c(N3CCN(CCc4cccc5c4OCc4c(C(N)=O)ncn4-5)CC3)cccc2n1` are 45%, 4.4 h, 2.9 L/kg, 10 mL/min/kg and 1.1.
